According to ChEMBL document CHEMBL2150931, “Design, synthesis, and biological activity of a novel series of human sirtuin-2-selective inhibitors” (J Med Chem, 2012):

Assays:
[1] = target: T1, NAD-dependent protein deacetylase sirtuin-2 (Homo sapiens, UniProt Q8IXJ6); experiment: Inhibition of human recombinant SIRT2 using Fluor de Lys-SIRT as substrate incubated for 60 mins prior to substrate addition measured after 60 mins by fluorimetric analysis
T1 sequence (Q8IXJ6 whole entry): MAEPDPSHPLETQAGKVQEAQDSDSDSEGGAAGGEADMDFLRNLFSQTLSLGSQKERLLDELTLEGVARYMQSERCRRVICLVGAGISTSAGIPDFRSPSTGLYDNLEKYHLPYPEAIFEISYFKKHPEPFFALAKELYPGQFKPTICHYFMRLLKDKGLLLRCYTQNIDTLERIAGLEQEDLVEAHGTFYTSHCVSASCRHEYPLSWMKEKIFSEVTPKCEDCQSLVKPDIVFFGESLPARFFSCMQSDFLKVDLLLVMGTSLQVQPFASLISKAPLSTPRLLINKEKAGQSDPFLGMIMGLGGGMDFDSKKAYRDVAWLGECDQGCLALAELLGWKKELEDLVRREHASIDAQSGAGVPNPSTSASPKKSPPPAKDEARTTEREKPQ
Outline: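 Human recombinant SIRT2 preincubated with 1 mM NAD⁺ and serial compound dilutions for 60 min at 37 °C, then 25 μM Fluor de Lys-SIRT substrate added. Reaction stopped at 60 min with Developer II containing nicotinamide. Fluorescence read 45 min later at ex 360/em 460 nm. % inhibition taken against control wells. IC₅₀ obtained by regression of log[Inh] vs logit % inhibition; means of ≥3 experiments.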

[2] = target: T2, NAD-dependent protein deacetylase sirtuin-1 (Homo sapiens, UniProt Q96EB6); experiment: Inhibition of human recombinant SIRT1 using Fluor de Lys-SIRT as substrate incubated for 60 mins prior to substrate addition measured after 60 mins by fluorimetric analysis
T2 sequence (Q96EB6 whole entry): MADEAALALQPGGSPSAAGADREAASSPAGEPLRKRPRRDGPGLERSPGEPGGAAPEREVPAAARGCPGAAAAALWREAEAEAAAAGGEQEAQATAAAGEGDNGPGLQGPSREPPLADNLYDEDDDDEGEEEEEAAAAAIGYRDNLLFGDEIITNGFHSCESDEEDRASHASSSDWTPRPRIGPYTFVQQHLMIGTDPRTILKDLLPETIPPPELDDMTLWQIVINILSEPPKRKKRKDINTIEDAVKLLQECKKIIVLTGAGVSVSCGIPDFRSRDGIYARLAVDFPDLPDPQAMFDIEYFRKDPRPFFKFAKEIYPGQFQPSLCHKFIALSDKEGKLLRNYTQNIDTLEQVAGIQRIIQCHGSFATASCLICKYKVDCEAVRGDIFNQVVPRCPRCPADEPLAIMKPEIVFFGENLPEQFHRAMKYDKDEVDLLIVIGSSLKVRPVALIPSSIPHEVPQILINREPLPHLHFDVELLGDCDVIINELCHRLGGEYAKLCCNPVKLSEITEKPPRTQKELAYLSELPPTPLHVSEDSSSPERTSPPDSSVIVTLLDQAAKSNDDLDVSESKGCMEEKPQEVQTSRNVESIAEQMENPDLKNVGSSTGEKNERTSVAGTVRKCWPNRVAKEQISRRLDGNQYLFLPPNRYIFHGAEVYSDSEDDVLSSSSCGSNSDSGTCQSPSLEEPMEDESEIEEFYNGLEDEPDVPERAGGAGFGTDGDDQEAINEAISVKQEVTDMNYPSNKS
Outline: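 Human recombinant SIRT1 run the same way: 60 min at 37 °C with 1 mM NAD⁺ and serial compound dilutions, then 25 μM Fluor de Lys-SIRT substrate for 60 min. Stopped with nicotinamide-containing Developer II and read 45 min later at ex 360/em 460 nm. IC₅₀ from logit regression of % inhibition vs control; means of ≥3 experiments.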

[3] = target: T3, NAD-dependent protein deacetylase sirtuin-3, mitochondrial (Homo sapiens, UniProt Q9NTG7); experiment: Inhibition of human recombinant SIRT3 using Fluor de Lys-SIRT as substrate incubated for 60 mins prior to substrate addition measured after 60 mins by fluorimetric analysis
T3 sequence (Q9NTG7 whole entry): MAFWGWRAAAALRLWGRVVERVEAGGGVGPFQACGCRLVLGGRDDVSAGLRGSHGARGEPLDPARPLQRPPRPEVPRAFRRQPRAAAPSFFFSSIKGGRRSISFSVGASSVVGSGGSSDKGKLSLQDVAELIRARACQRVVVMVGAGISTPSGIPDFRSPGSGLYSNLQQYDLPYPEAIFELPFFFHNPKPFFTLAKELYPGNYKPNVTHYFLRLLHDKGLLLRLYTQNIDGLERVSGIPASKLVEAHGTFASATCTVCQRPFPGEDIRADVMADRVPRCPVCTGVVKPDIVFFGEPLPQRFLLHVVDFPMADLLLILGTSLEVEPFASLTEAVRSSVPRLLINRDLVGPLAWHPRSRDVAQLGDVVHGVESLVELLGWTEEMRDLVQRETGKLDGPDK

| IC50 [1] [µM] | IC50 [2] [µM] | IC50 [3] [µM] | SMILES |
| --- | --- | --- | --- |
| > 100 | – | – | NC(=O)c1ccccc1Nc1ccc(C(=O)O)cc1 |
| 74 | > 100 | – | NC(=O)c1ccccc1Nc1cccc(NC(=O)Cc2ccccc2)c1 |
| > 100 | 75 | – | CN(c1ccccc1)c1ccccc1C(N)=O |
| 24 | 210 | – | NC(=O)c1ccccc1Nc1cccc(OCC2CCCCC2)c1 |
| > 100 | – | – | NC(=O)c1ccccc1Nc1cccc(CCO)c1 |
| 83 | > 100 | – | COC(=O)c1ccc(Nc2ccccc2C(N)=O)cc1 |
| 69 | > 100 | – | CN(C(=O)c1ccc(Nc2ccccc2C(N)=O)cc1)c1ccccc1 |
| 93 | – | – | N#Cc1ccc(Nc2ccccc2C(N)=O)cc1 |
| 77 | > 100 | – | CC(=O)Nc1ccc(Nc2ccccc2C(N)=O)cc1 |
| 1.8 | > 100 | – | Cc1ccccc1CCOc1cccc(Nc2ccccc2C(N)=O)c1 |
| 54 | > 300 | – | NC(=O)c1ccccc1Nc1cccc(OCc2ccccc2)c1 |
| > 100 | > 100 | – | COC(=O)c1cccc(Nc2ccccc2C(N)=O)c1 |
| > 100 | > 100 | – | CC(C)C(=O)Nc1ccc(Nc2ccccc2C(N)=O)cc1 |
| 1.1 | > 100 | – | NC(=O)c1ccccc1Nc1cccc(OCCc2ccccc2Br)c1 |
| 80 | > 100 | – | COc1ccc(Nc2ccccc2C(N)=O)cc1 |
| 25 | – | – | NC(=O)c1ccccc1Nc1cccc(Oc2ccccc2)c1 |
| 2.7 | > 100 | – | NC(=O)c1ccccc1Nc1cccc(OCCc2ccc(F)cc2)c1 |
| 1.2 | > 100 | – | NC(=O)c1ccccc1Nc1cccc(OCCc2ccc(Br)cc2)c1 |
| > 100 | > 100 | – | NC(=O)c1ccccc1Nc1ccc(-c2ccccc2)cc1 |
| 57 | > 100 | – | NC(=O)c1ccccc1Nc1cccc(NC(=O)c2ccccc2)c1 |
| > 100 | – | – | NC(=O)c1ccccc1NCc1ccccc1 |
| > 100 | > 100 | – | CN(C(=O)c1ccccc1)c1cccc(Nc2ccccc2C(N)=O)c1 |
| 100 | – | – | NC(=O)c1ccccc1Nc1cccc(C(F)(F)F)c1 |
| > 100 | > 100 | – | NC(=O)c1ccccc1Nc1cccc(C(=O)O)c1 |
| > 100 | 93 | – | NC(=O)c1ccccc1Nc1cccc(CCC(=O)O)c1 |

| IC50 [1] [µM] | IC50 [2] [µM] | IC50 [3] [µM] | SMILES |
| --- | --- | --- | --- |
| 2 | > 100 | – | NC(=O)c1ccccc1Nc1cccc(OCCc2cccc(Cl)c2)c1 |
| 72 | – | – | Cc1cccc(Nc2ccccc2C(N)=O)c1 |
| > 100 | – | – | NC(=O)c1ccccc1Nc1cccc(CO)c1 |
| > 100 | > 100 | – | NC(=O)c1ccccc1Nc1ccc(NC(=O)c2ccncc2)cc1 |
| 60 | > 100 | – | Cc1ccc(Nc2ccccc2C(N)=O)cc1 |
| 17 | > 100 | – | NC(=O)c1ccccc1Nc1ccc(NC(=O)c2ccccc2)cc1 |
| > 100 | 68 | – | O=C(O)c1ccccc1Nc1ccccc1 [FENAMIC ACID] |
| > 100 | > 100 | – | NC(=O)c1ccccc1Nc1ccc(NC(=O)c2ccccn2)cc1 |
| 39 | > 100 | – | NC(=O)c1ccccc1Nc1cccc(C(=O)NCc2ccccc2)c1 |
| 2.1 | > 100 | – | NC(=O)c1ccccc1Nc1cccc(OCCc2cccc(C(F)(F)F)c2)c1 |
| > 300 | > 100 | – | CN(C(=O)c1ccccc1)c1ccc(Nc2ccccc2C(N)=O)cc1 |
| > 100 | > 100 | – | CN(C(=O)c1cccc(Nc2ccccc2C(N)=O)c1)c1ccccc1 |
| 93 | – | – | COC(=O)CCc1cccc(Nc2ccccc2C(N)=O)c1 |
| 40 | > 100 | – | CN(Cc1ccccc1)C(=O)c1cccc(Nc2ccccc2C(N)=O)c1 |
| > 100 | > 100 | – | NC(=O)c1ccccc1Nc1ccc2ccccc2c1 |
| 30 | > 300 | – | CC(C)COc1cccc(Nc2ccccc2C(N)=O)c1 |
| > 100 | > 100 | – | CN(C(=O)Cc1ccccc1)c1cccc(Nc2ccccc2C(N)=O)c1 |
| 20 | > 100 | – | NC(=O)c1ccccc1Nc1ccc(/C=C\c2ccccc2)cc1 |
| > 100 | > 100 | – | NC(=O)c1ccccc1Nc1ccc(Oc2ccccc2)cc1 |
| 83 | > 100 | – | NC(=O)c1ccccc1Nc1cccc(C(=O)Nc2ccccc2)c1 |
| > 100 | > 100 | – | NC(=O)c1ccccc1Oc1ccccc1 |
| 88 | > 100 | – | NC(=O)c1ccccc1Nc1ccc(CCc2ccccc2)cc1 |
| 23 | > 100 | – | NC(=O)c1ccccc1Nc1ccc(C(=O)Nc2ccccc2)cc1 |
| 1.4 | > 100 | – | NC(=O)c1ccccc1Nc1cccc(OCCc2ccc(C(F)(F)F)cc2)c1 |
| 0.57 | > 100 | > 300 | NC(=O)c1ccccc1Nc1cccc(OCCc2cccc(F)c2)c1 |

| IC50 [1] [µM] | IC50 [2] [µM] | IC50 [3] [µM] | SMILES |
| --- | --- | --- | --- |
| 0.83 | > 100 | – | NC(=O)c1ccccc1Nc1cccc(OCCc2ccc(Cl)cc2)c1 |
| > 100 | 56 | – | NC(=O)c1ccccc1Nc1ccc(Cl)cc1 |
| 4.3 | > 300 | – | NC(=O)c1ccccc1Nc1cccc(OCCCc2ccccc2)c1 |
| > 100 | > 100 | – | CNC(=O)c1ccccc1Nc1ccccc1 |
| > 100 | – | – | NC(=O)c1ccccc1Nc1cccc(/C=C/C(=O)O)c1 |
| 1.6 | > 100 | – | Cc1ccc(CCOc2cccc(Nc3ccccc3C(N)=O)c2)cc1 |
| 53 | > 100 | – | NC(=O)c1ccccc1Nc1ccc(NC(=O)C2CCNCC2)cc1 |
| > 100 | – | – | NC(=O)c1ccccc1Nc1ccccc1 [ANILINOBENZAMIDE] |
| 3.1 | > 100 | – | NC(=O)c1ccccc1Nc1cccc(OCCc2ccccc2C(F)(F)F)c1 |
| 3.4 | > 100 | – | NC(=O)c1ccccc1Nc1cccc(OCCc2cccc(Br)c2)c1 |
| > 100 | – | – | CSc1ccc(Nc2ccccc2C(N)=O)cc1 |
| 2 | > 100 | – | NC(=O)c1ccccc1Nc1cccc(OCCc2ccccc2F)c1 |
| 69 | – | – | NC(=O)c1ccccc1Nc1ccc(C(F)(F)F)cc1 |
| 33 | – | – | NC(=O)c1ccccc1Nc1cccc(-c2ccccc2)c1 |
| > 100 | – | – | NC(=O)c1ccccc1Sc1ccccc1 |
| 38 | > 100 | – | NC(=O)c1ccccc1Nc1ccc(NC(=O)c2cccnc2)cc1 |
| > 300 | > 100 | – | NC(=O)c1ccccc1Nc1ccc(/C=C/c2ccccc2)cc1 |
| > 100 | > 100 | – | CN(C)C(=O)c1ccccc1Nc1ccccc1 |
| 25 | > 100 | – | NC(=O)c1ccccc1Nc1ccc(NC(=O)C2CCCCC2)cc1 |
| > 100 | – | – | CC(C)(C)c1ccc(Nc2ccccc2C(N)=O)cc1 |
| 32 | – | – | COC(=O)/C=C/c1cccc(Nc2ccccc2C(N)=O)c1 |
| 1.8 | > 100 | – | Cc1cccc(CCOc2cccc(Nc3ccccc3C(N)=O)c2)c1 |
| 1.5 | > 100 | – | NC(=O)c1ccccc1Nc1cccc(OCCc2ccccc2Cl)c1 |
